Active and inactive are the calls of the source. No cut-off for these calls is given here.
These molecules were tested on 3T3-L1 (assay: Cytotoxicity against mouse 3T3L1 cells assessed as reduction in cell viability at 10 ng/ml after 6 hrs by alamar blue assay). Conditions: 3t3-l1, 6 h.
Assay type: cell-based

Compound	Activity
COc1ccc(CCCCCCCc2ccccc2O)cc1OC	Non-Toxic
COc1ccc(C/C=C/Cc2ccc(OC)cc2)cc1	Non-Toxic
COc1ccc(C/C=C/CCCCc2ccc(O)cc2)cc1OC	Non-Toxic
COc1ccc(CCCCCCCc2ccc(O)cc2)cc1OC	Non-Toxic

What follows are molecules tested against T1, Prostaglandin E synthase (Mus musculus) (UniProt Q9JM51) (assay: Inhibition of mPGES1 in mouse 3T3L1 cells assessed as reduction in PGE2 production at 1 to 10 ng/ml after 1 hr by ELISA). Conditions: not given.
T1 sequence (whole entry): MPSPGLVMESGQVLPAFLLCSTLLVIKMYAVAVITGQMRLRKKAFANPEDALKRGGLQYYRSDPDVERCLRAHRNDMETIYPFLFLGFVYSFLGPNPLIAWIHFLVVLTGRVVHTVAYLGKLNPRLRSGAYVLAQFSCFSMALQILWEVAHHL
Assay type: cell-based
Outline: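 3T3 cells were treated with compound at 1 and 10 ng/ml. Culture media were collected and secreted PGE2 was measured by ELISA.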

Compound	inhibition
COc1ccc(C/C=C/CCCCc2ccc(O)cc2)cc1	inactive
COc1ccc(CCCCCCCc2ccccc2O)cc1	inactive
COc1ccc(C/C=C/CCCCc2ccccc2O)cc1	Active

Organism: Homo sapiens
Assay: Inhibition of TNFalpha-induced NFkappaB activation (unknown origin) expressed in mouse 3T3L1 cells at 10 ng/µl by luciferase reporter gene assay
Conditions: not given

Compound	inhibition
COc1ccc(CCCCCCCc2ccccc2O)cc1OC	inactive
COc1ccc(CCCCc2ccc(OC)cc2)cc1	inactive
COc1ccc(C/C=C/CCCCc2ccccc2O)cc1OC	inactive
COc1cc(/C=C/C(=O)CC(=O)/C=C/c2ccc(O)c(OC)c2)ccc1O	Active
COc1ccc(CCCCCCCc2ccc(O)cc2)cc1	inactive
COc1ccc(C/C=C/CCCCc2ccccc2O)cc1	inactive

The molecules below were run against T1, Prostaglandin E synthase (Mus musculus) (assay: Inhibition of mPGES1 in mouse 3T3L1 cells assessed as reduction in PGE2 production at 10 ng/ml after 1 hr by ELISA relative to control; values are per cent of control). Conditions: not given.

Compound	residual activity [%]
COc1ccc(CCCCCCCc2ccc(O)cc2)cc1OC	33

These molecules were tested against T1, Prostaglandin E synthase (Mus musculus) (assay: (§1) Inhibition of mPGES1 in mouse 3T3L1 cells assessed as reduction in PGE2 production after 1 hr by ELISA). Conditions: not given.
Assay type: cell-based
Outline: (§2)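 3T3 cells were treated at four doses and secreted PGE2 was measured by ELISA. IC50 was obtained by four-parameter logistic fit.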

Compound	inhibition
COc1ccc(CCCCCCCc2ccccc2O)cc1OC	Dose-dependent effect
COc1ccc(C/C=C/Cc2ccc(OC)cc2)cc1	Dose-dependent effect
COc1ccc(CCCCc2ccc(OC)cc2)cc1	Dose-dependent effect
COc1ccc(C/C=C/CCCCc2ccc(O)cc2)cc1OC	Dose-dependent effect
COc1ccc(CCCCCCCc2ccc(O)cc2)cc1OC	Dose-dependent effect

What follows are molecules tested against T2, Prostaglandin E synthase (Mus musculus, UniProt Q9JM51) (assay: as §1). Conditions: not given.
T2 sequence (Q9JM51 whole entry): T1 sequence (whole entry)
Assay type: cell-based
Outline: as §2

Compound	IC50 [µM]
COc1ccc(CCCCCCCc2ccccc2O)cc1OC	17
COc1ccc(C/C=C/Cc2ccc(OC)cc2)cc1	12
COc1ccc(C/C=C/CCCCc2ccc(O)cc2)cc1OC	1.7
COc1ccc(CCCCCCCc2ccc(O)cc2)cc1OC	29
